According to ChEMBL document CHEMBL5303300, “EUbOPEN Chemogenomics Library - Multiplex” (2023):
Values joined by “and” are separate entries in the source; they are usually repeats but may differ in a detail not shown here. Equal values may be shown once.

What was measured:
[1] = system: Fibroblast; assay: Multiplex assay against human fibroblast; assay type: toxicity, cell-based; details: number of replicates 2
Outline: (§1)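 Cells were classed with CellPathfinder machine-learning gating, first as Hoechst high-intensity objects or normal cells, then (normal cells) as healthy, pyknosed or fragmented nuclei, and finally (pyknosed cells) as mitotic or apoptotic. Staining of live cells at seeding used Hoechst33342, BioTracker Green Microtubule Cytoskeleton Dye, MitoTracker Red and Annexin V Alexa Fluor 680, with imaging on a CQ1 microscope at 37°C and 5% CO2 after compound addition. Tubulin, mitochondrial-mass and membrane-permeability phenotypes are per cents of healthy-nucleus cells.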

[2] = system: HEK-293T; assay: Multiplex assay against HEK293T; assay type: toxicity, cell-based; details: human, number of replicates 2; outline: as §1
[3] = 12 h, 1 µM, compound concentration 1 uM
[4] = 12 h, 10 µM, compound concentration 10 uM
[5] = 24 h, 1 µM, compound concentration 1 uM
[6] = 24 h, 10 µM, compound concentration 10 uM
[7] = 48 h, 1 µM, compound concentration 1 uM
[8] = 48 h, 10 µM, compound concentration 10 uM

COc1ncc(-c2cc(-c3ncc(CN4C[C@@H](C)O[C@@H](C)C4)o3)c3cn[nH]c3c2)cc1NS(C)(=O)=O
Population Apoptotic (%) [1, 3]: 48% | Population Fragmented Nuclei (%) [1, 3]: 7% and 8% | Population Healthy Nuclei (%) [1, 3]: 77% and 70% | Population Hoechst High Intensity Objects (%) [1, 3]: 0% | Population Membrane Permeable-Phenotype (%) [1, 3]: 5% and 10% | Population Mitochondria Different-Phenotype (%) [1, 3]: 0% | Population Mitotic Cells (%) [1, 3]: 51% | Population Normal (%) [1, 3]: 100% | Population Pyknosed Nuclei (%) [1, 3]: 14% and 21% | Population Tubulin-Different-Phenotype (%) [1, 3]: 13% and 11% | Total Cell Count [1, 3]: 228 and 199 | Population Apoptotic (%) [1, 4]: 30% and 51% | Population Fragmented Nuclei (%) [1, 4]: 4% and 11% | Population Healthy Nuclei (%) [1, 4]: 59% and 66% | Population Hoechst High Intensity Objects (%) [1, 4]: 0% | Population Membrane Permeable-Phenotype (%) [1, 4]: 10% and 9% | Population Mitochondria Different-Phenotype (%) [1, 4]: 3% and 5% | Population Mitotic Cells (%) [1, 4]: 69% and 48% | Population Normal (%) [1, 4]: 100% | Population Pyknosed Nuclei (%) [1, 4]: 35% and 22% | Population Tubulin-Different-Phenotype (%) [1, 4]: 40% and 37% | Total Cell Count [1, 4]: 129 and 148 | Population Apoptotic (%) [1, 5]: 51% and 60% | Population Fragmented Nuclei (%) [1, 5]: 6% and 9% | Population Healthy Nuclei (%) [1, 5]: 79% and 67% | Population Hoechst High Intensity Objects (%) [1, 5]: 0% | Population Membrane Permeable-Phenotype (%) [1, 5]: 5% and 11% | Population Mitochondria Different-Phenotype (%) [1, 5]: 0% | Population Mitotic Cells (%) [1, 5]: 48% and 39% | Population Normal (%) [1, 5]: 100% and 99% | Population Pyknosed Nuclei (%) [1, 5]: 13% and 23% | Population Tubulin-Different-Phenotype (%) [1, 5]: 9% and 13% | Total Cell Count [1, 5]: 224 and 204 | Population Apoptotic (%) [1, 6]: 55% and 66% | Population Fragmented Nuclei (%) [1, 6]: 6% and 11% | Population Healthy Nuclei (%) [1, 6]: 62% and 71% | Population Hoechst High Intensity Objects (%) [1, 6]: 0% | Population Membrane Permeable-Phenotype (%) [1, 6]: 0% and 6% | Population Mitochondria Different-Phenotype (%) [1, 6]: 3% and 4% | Population Mitotic Cells (%) [1, 6]: 45% and 33% | Population Normal (%) [1, 6]: 100% | Population Pyknosed Nuclei (%) [1, 6]: 31% and 17% | Population Tubulin-Different-Phenotype (%) [1, 6]: 30% and 25% | Total Cell Count [1, 6]: 128 and 157 | Population Apoptotic (%) [1, 7]: 69% and 60% | Population Fragmented Nuclei (%) [1, 7]: 12% and 10% | Population Healthy Nuclei (%) [1, 7]: 77% and 74% | Population Hoechst High Intensity Objects (%) [1, 7]: 0% | Population Membrane Permeable-Phenotype (%) [1, 7]: 2% and 7% | Population Mitochondria Different-Phenotype (%) [1, 7]: 0% | Population Mitotic Cells (%) [1, 7]: 30% and 40% | Population Normal (%) [1, 7]: 100% and 99% | Population Pyknosed Nuclei (%) [1, 7]: 9% and 14% | Population Tubulin-Different-Phenotype (%) [1, 7]: 4% and 11% | Total Cell Count [1, 7]: 235 and 206 | Population Apoptotic (%) [1, 8]: 70% and 78% | Population Fragmented Nuclei (%) [1, 8]: 5% and 13% | Population Healthy Nuclei (%) [1, 8]: 64% and 67% | Population Hoechst High Intensity Objects (%) [1, 8]: 0% | Population Membrane Permeable-Phenotype (%) [1, 8]: 4% and 5% | Population Mitochondria Different-Phenotype (%) [1, 8]: 4% and 1% | Population Mitotic Cells (%) [1, 8]: 30% and 21% | Population Normal (%) [1, 8]: 100% and 99% | Population Pyknosed Nuclei (%) [1, 8]: 29% and 19% | Population Tubulin-Different-Phenotype (%) [1, 8]: 39% and 28% | Total Cell Count [1, 8]: 134 and 167 | Population Apoptotic (%) [2, 3]: 48% and 56% | Population Fragmented Nuclei (%) [2, 3]: 3% and 2% | Population Healthy Nuclei (%) [2, 3]: 86% and 81% | Population Hoechst High Intensity Objects (%) [2, 3]: 10% | Population Membrane Permeable-Phenotype (%) [2, 3]: 4% and 1% | Population Mitochondria Different-Phenotype (%) [2, 3]: 17% and 26% | Population Mitotic Cells (%) [2, 3]: 51% and 43% | Population Normal (%) [2, 3]: 89% | Population Pyknosed Nuclei (%) [2, 3]: 10% and 15% | Population Tubulin-Different-Phenotype (%) [2, 3]: 65% and 71% | Total Cell Count [2, 3]: 695 and 654 | Population Apoptotic (%) [2, 4]: 46% and 58% | Population Fragmented Nuclei (%) [2, 4]: 2% and 3% | Population Healthy Nuclei (%) [2, 4]: 75% and 82% | Population Hoechst High Intensity Objects (%) [2, 4]: 9% | Population Membrane Permeable-Phenotype (%) [2, 4]: 0% and 1% | Population Mitochondria Different-Phenotype (%) [2, 4]: 54% and 51% | Population Mitotic Cells (%) [2, 4]: 53% and 41% | Population Normal (%) [2, 4]: 90% | Population Pyknosed Nuclei (%) [2, 4]: 22% and 14% | Population Tubulin-Different-Phenotype (%) [2, 4]: 88% and 87% | Total Cell Count [2, 4]: 336 and 358 | Population Apoptotic (%) [2, 5]: 40% and 54% | Population Fragmented Nuclei (%) [2, 5]: 7% and 5% | Population Healthy Nuclei (%) [2, 5]: 86% and 83% | Population Hoechst High Intensity Objects (%) [2, 5]: 12% and 10% | Population Membrane Permeable-Phenotype (%) [2, 5]: 2% and 1% | Population Mitochondria Different-Phenotype (%) [2, 5]: 4% and 10%
